Laboratory results published in ChEMBL document CHEMBL4152256, “Structure-activity relationship of new antimalarial 1-aryl-3-susbtituted propanol derivatives: Synthesis, preliminary toxicity profiling, parasite life cycle stage studies, target exploration, and targeted delivery” (Eur J Med Chem, 2018).
Active and inactive are the calls of the source. The rule behind the calls is not given here.

Experiments:
Plasmodium berghei [1] = experiment: Antiplasmodial activity against Plasmodium berghei ANKA infected in mouse assessed as inhibition of parasitemia at 50 mg/kg/day, po for 4 consecutive days starting from 2 hrs post infection by MSF assay relative to control; format: functional
Procedure, shortened: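 Swiss male mice (20 ± 2 g) infected ip with 10^7 P. berghei ANKA parasitized cells (day 0). Five per group dosed orally 2 h after infection and daily on days 0–3. Test compounds at 50 mg/kg/day in water:DMSO; chloroquine diphosphate at 3 mg/kg/day; vehicle controls. Parasitemia measured on day 4 by MSF assay; survival checked daily.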

[2] = Genotoxicity in Salmonella typhimurium TA1535 harboring pSK1002 assessed as survival at 0.004 mg/ml in absence of Sprague-Dawley rat liver S9 fraction after by SOS/umu assay relative to control; format: toxicity, organism-based; conditions: salmonella enterica subsp. enterica serovar typhimurium, read-out: Survival
[3] = Solubility of the compound in DSPC:cholesterol:DSPE-PEG2000-Mal:DOPE-Rho lipid mixture at 250 uM; format: physicochemical
Procedure, shortened: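 Compound added at 250 µM drug to the initial liposome lipid mixture (10 mM total lipid); precipitation and UV-visible absorbance above 300 nm assessed after encapsulation, removal of unencapsulated material and extraction with 1% w/v SDS in RPMI-A.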

[4] = Genotoxicity in Salmonella typhimurium TA1535 harboring pSK1002 assessed as umu gene induction at 0.0002 mg/ml in presence of Sprague-Dawley rat liver S9 fraction after by SOS/umu assay relative to control; format: toxicity, organism-based; conditions: salmonella enterica subsp. enterica serovar typhimurium, read-out: FC
Plasmodium falciparum [5] = experiment: Antiplasmodial activity against chloroquine-sensitive Plasmodium falciparum 3D7 by [3H]-hypoxanthine incorporation assay; format: functional, organism-based; conditions: Plasmodium falciparum, 3D7
Procedure, shortened: (§1)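 Blood-stage P. falciparum 3D7 and FCR-3 were tested by a modified [3H]-hypoxanthine incorporation assay. Chloroquine was the reference in all runs.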

Plasmodium berghei [6] = experiment: Antiplasmodial activity against Plasmodium berghei ANKA infected in mouse assessed as mouse survival time at 50 mg/kg/day, po for 4 consecutive days starting from 2 hrs post infection by MSF assay; format: functional
Procedure, shortened: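 Swiss male mice (20 ± 2 g) infected i.p. with 10^7 P. berghei ANKA parasitized cells in 0.1 mL 0.9% saline (day 0). Oral dosing began 2 h post-infection and continued daily on days 0–3, five mice per batch. Test drugs were given at 50 mg/kg/day in water:DMSO and chloroquine diphosphate at 3 mg/kg/day; a vehicle control was included. Survival was checked daily, and parasitemia was read on day 4 by modified MSF assay.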

[7] = Cytotoxicity against human HepG2A16 cells by MTT assay; format: cell-based; conditions: HepG2A16 cells
Procedure, shortened: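 MTT viability assay on HepG2-A16 cells, giving CC50 values.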

[8] = Genotoxicity in Salmonella typhimurium TA1535 harboring pSK1002 assessed as survival at 0.002 mg/ml in presence of Sprague-Dawley rat liver S9 fraction after by SOS/umu assay relative to control; format: toxicity, organism-based; conditions: salmonella enterica subsp. enterica serovar typhimurium, read-out: Survival
[9] = Genotoxicity in Salmonella typhimurium TA1535 harboring pSK1002 assessed as survival at 0.0002 mg/ml in presence of Sprague-Dawley rat liver S9 fraction after by SOS/umu assay relative to control; format: toxicity, organism-based; conditions: salmonella enterica subsp. enterica serovar typhimurium, read-out: Survival
[10] = Genotoxicity in Salmonella typhimurium TA1535 harboring pSK1002 assessed as umu gene induction at 0.002 mg/ml in absence of Sprague-Dawley rat liver S9 fraction after by SOS/umu assay relative to control; format: toxicity, organism-based; conditions: salmonella enterica subsp. enterica serovar typhimurium, read-out: FC
[11] = Genotoxicity in Salmonella typhimurium TA1535 harboring pSK1002 assessed as umu gene induction at 0.0005 mg/ml in presence of Sprague-Dawley rat liver S9 fraction after by SOS/umu assay relative to control; format: toxicity, organism-based; conditions: salmonella enterica subsp. enterica serovar typhimurium, read-out: FC
[12] = Selectivity index, ratio of CC50 for human HepG2A16 cells by MTT assay to IC50 for multidrug-resistant Plasmodium falciparum FCR-3; format: toxicity; conditions: HepG2A16 cells, read-out: Ratio CC50/IC50
Procedure, shortened: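 HepG2-A16 human hepatoma cells were tested by MTT viability assay to give CC50. Blood-stage activity was measured against the multidrug-resistant P. falciparum FCR-3 strain by [3H]-hypoxanthine incorporation to give IC50. SI = CC50 HepG2 / FCR-3 IC50.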

[13] = Genotoxicity in Salmonella typhimurium TA1535 harboring pSK1002 assessed as survival at 0.002 mg/ml in absence of Sprague-Dawley rat liver S9 fraction after by SOS/umu assay relative to control; format: toxicity, organism-based; conditions: salmonella enterica subsp. enterica serovar typhimurium, read-out: Survival
[14] = Genotoxicity in Salmonella typhimurium TA1535 harboring pSK1002 assessed as survival at 0.0002 mg/ml in absence of Sprague-Dawley rat liver S9 fraction after by SOS/umu assay relative to control; format: toxicity, organism-based; conditions: salmonella enterica subsp. enterica serovar typhimurium, read-out: Survival
[15] = Genotoxicity in Salmonella typhimurium TA1535 harboring pSK1002 assessed as umu gene induction at 0.0002 mg/ml in absence of Sprague-Dawley rat liver S9 fraction after by SOS/umu assay relative to control; format: toxicity, organism-based; conditions: salmonella enterica subsp. enterica serovar typhimurium, read-out: FC
[16] = Genotoxicity in Salmonella typhimurium TA1535 harboring pSK1002 assessed as umu gene induction at 0.004 mg/ml in absence of Sprague-Dawley rat liver S9 fraction after by SOS/umu assay relative to control; format: toxicity, organism-based; conditions: salmonella enterica subsp. enterica serovar typhimurium, read-out: FC
[17] = Genotoxicity in Salmonella typhimurium TA1535 harboring pSK1002 assessed as umu gene induction at 0.004 mg/ml in presence of Sprague-Dawley rat liver S9 fraction after by SOS/umu assay relative to control; format: toxicity, organism-based; conditions: salmonella enterica subsp. enterica serovar typhimurium, read-out: FC
[18] = Genotoxicity in Salmonella typhimurium TA1535 harboring pSK1002 assessed as survival at 0.0005 mg/ml in absence of Sprague-Dawley rat liver S9 fraction after by SOS/umu assay relative to control; format: toxicity, organism-based; conditions: salmonella enterica subsp. enterica serovar typhimurium, read-out: Survival
[19] = Genotoxicity in Salmonella typhimurium TA1535 harboring pSK1002 assessed as umu gene induction at 0.001 mg/ml in absence of Sprague-Dawley rat liver S9 fraction after by SOS/umu assay relative to control; format: toxicity, organism-based; conditions: salmonella enterica subsp. enterica serovar typhimurium, read-out: FC
[20] = Genotoxicity in Salmonella typhimurium TA1535 harboring pSK1002 assessed as umu gene induction at 0.0005 mg/ml in absence of Sprague-Dawley rat liver S9 fraction after by SOS/umu assay relative to control; format: toxicity, organism-based; conditions: salmonella enterica subsp. enterica serovar typhimurium, read-out: FC
[21] = Genotoxicity in Salmonella typhimurium TA1535 harboring pSK1002 assessed as survival at 0.001 mg/ml in presence of Sprague-Dawley rat liver S9 fraction after by SOS/umu assay relative to control; format: toxicity, organism-based; conditions: salmonella enterica subsp. enterica serovar typhimurium, read-out: Survival
[22] = Genotoxicity in Salmonella typhimurium TA1535 harboring pSK1002 assessed as survival at 0.0005 mg/ml in presence of Sprague-Dawley rat liver S9 fraction after by SOS/umu assay relative to control; format: toxicity, organism-based; conditions: salmonella enterica subsp. enterica serovar typhimurium, read-out: Survival
[23] = Genotoxicity in Salmonella typhimurium TA1535 harboring pSK1002 assessed as survival at 0.004 mg/ml in presence of Sprague-Dawley rat liver S9 fraction after by SOS/umu assay relative to control; format: toxicity, organism-based; conditions: salmonella enterica subsp. enterica serovar typhimurium, read-out: Survival
Plasmodium falciparum [24] = experiment: Antiplasmodial activity against multidrug-resistant Plasmodium falciparum FCR-3 by [3H]-hypoxanthine incorporation assay; format: functional, organism-based, FCR-3/Gambia; conditions: Plasmodium falciparum, FCR-3/Gambia; procedure, shortened: as §1
[25] = Genotoxicity in Salmonella typhimurium TA1535 harboring pSK1002 assessed as umu gene induction at 0.001 mg/ml in presence of Sprague-Dawley rat liver S9 fraction after by SOS/umu assay relative to control; format: toxicity, organism-based; conditions: salmonella enterica subsp. enterica serovar typhimurium, read-out: FC
[26] = Genotoxicity in Salmonella typhimurium TA1535 harboring pSK1002 assessed as survival at 0.001 mg/ml in absence of Sprague-Dawley rat liver S9 fraction after by SOS/umu assay relative to control; format: toxicity, organism-based; conditions: salmonella enterica subsp. enterica serovar typhimurium, read-out: Survival
[27] = Genotoxicity in Salmonella typhimurium TA1535 harboring pSK1002 assessed as umu gene induction at 0.002 mg/ml in presence of Sprague-Dawley rat liver S9 fraction after by SOS/umu assay relative to control; format: toxicity, organism-based; conditions: salmonella enterica subsp. enterica serovar typhimurium, read-out: FC

SMILES	viability at 0.004 mg/ml [2] [%]	solubility [3]	fold induction at 0.0002 mg/ml [4]	IC50 (Plasmodium falciparum [5]) [µM]	CC50 [7] [µM]	viability at 0.002 mg/ml [8] [%]	viability at 0.0002 mg/ml [9] [%]	fold induction at 0.002 mg/ml [10]	fold induction at 0.0005 mg/ml [11]	selectivity ratio [12]	viability at 0.002 mg/ml [13] [%]	viability at 0.0002 mg/ml [14] [%]	fold induction at 0.0002 mg/ml [15]	fold induction at 0.004 mg/ml [16]	fold induction at 0.004 mg/ml [17]	viability at 0.0005 mg/ml [18] [%]	fold induction at 0.001 mg/ml [19]	fold induction at 0.0005 mg/ml [20]	viability at 0.001 mg/ml [21] [%]	viability at 0.0005 mg/ml [22] [%]	also measured
OC(CCN1CCN(C(c2ccccc2)c2ccccc2)CC1)c1ccc(F)cc1 (configuration not stated)	97.8	Insoluble	1	1.08	252	89.6	101	1.5	1.1	406	95.9	102	1.1	1	1	100	1	1	95.7	86.4	inhibition (Plasmodium berghei [1]): inactive; MSD (Plasmodium berghei [6]): 8 days; viability at 0.004 mg/ml [23]: 87%; IC50 (Plasmodium falciparum [24]): 0.62 µM; fold induction at 0.001 mg/ml [25]: 1; viability at 0.001 mg/ml [26]: 94.9%; fold induction at 0.002 mg/ml [27]: 1.1
OC(CCN1CCN(C(c2ccccc2)c2ccccc2)CC1)c1ccc(F)c(Cl)c1 (configuration not stated)	119	Insoluble	1	5.11	269	73.1	92.3	1	0.9	194	103	110	0.8	0.8	1.2	117	1	0.9	91.4	97.7	viability at 0.004 mg/ml [23]: 87.7%; IC50 (Plasmodium falciparum [24]): 1.39 µM; fold induction at 0.001 mg/ml [25]: 0.5; viability at 0.001 mg/ml [26]: 105%; fold induction at 0.002 mg/ml [27]: 1.1
